Key:
[1] = biological target: T1, Progesterone receptor (Homo sapiens) (UniProt P06401); experiment: Relative binding affinity for progesterone receptor in MCF-7 cell cytosol extract
T1 sequence (whole entry): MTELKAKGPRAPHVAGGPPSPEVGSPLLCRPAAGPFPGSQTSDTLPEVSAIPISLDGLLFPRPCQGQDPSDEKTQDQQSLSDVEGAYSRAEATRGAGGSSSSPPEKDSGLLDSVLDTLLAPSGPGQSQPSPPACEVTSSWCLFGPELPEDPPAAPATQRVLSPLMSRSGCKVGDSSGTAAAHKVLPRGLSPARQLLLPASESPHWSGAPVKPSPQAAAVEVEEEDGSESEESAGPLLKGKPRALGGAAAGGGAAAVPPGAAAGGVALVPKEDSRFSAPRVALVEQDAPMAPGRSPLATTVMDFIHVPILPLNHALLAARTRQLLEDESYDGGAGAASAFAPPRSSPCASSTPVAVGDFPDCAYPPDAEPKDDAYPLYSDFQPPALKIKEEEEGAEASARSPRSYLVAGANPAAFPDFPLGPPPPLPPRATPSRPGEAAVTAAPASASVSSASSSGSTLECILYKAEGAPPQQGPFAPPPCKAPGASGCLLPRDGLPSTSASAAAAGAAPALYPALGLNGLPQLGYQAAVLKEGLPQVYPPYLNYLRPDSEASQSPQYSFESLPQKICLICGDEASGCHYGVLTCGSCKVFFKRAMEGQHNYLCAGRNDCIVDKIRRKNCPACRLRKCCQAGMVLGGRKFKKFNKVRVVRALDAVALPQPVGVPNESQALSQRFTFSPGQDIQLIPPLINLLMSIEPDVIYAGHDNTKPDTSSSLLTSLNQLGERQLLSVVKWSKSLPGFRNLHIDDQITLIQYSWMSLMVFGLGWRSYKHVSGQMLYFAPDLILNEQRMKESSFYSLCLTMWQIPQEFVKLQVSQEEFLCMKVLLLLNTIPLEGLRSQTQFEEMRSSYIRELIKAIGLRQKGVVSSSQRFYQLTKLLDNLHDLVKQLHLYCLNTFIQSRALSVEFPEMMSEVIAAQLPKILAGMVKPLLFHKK

Rattus norvegicus = organism: Rattus norvegicus; experiment: Relative binding affinity for progesterone receptor in rat uterine cytosol extract; settings: Uterus
How it was run: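 Tissue homogenized in molybdate-free TEGT buffer, and cytosol (105000g supernatant) used at 0.8–1.2 mg/mL protein. Incubation was 20 h at 4 °C with 1.0 nM [3H]R5020 (final) over a competitor range. Bound/free separated on Sephadex LH-20, then scintillation counting.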

Row | SMILES | Binding [1] [%] | Binding (Rattus norvegicus) [%]
1 | CC(=O)[C@H]1CC[C@H]2[C@@H]3CCC4=CC(=O)CC[C@]4(C)[C@H]3CC[C@]12C | 100 | 100
2 | CC12CC[C@H]3[C@@H]([C@H](I)C[C@H]4CC(=O)CCC43C)[C@@H]1CCC2O (some centres not stated) | 0.239 | 1.12
3 | C[C@]12CCC(=O)C[C@@H]1CC[C@@H]1[C@@H]2CC[C@]2(C)[C@@H](O)CC[C@@H]12 | 0.205 | 1.26
4 | C[C@]12CC[C@H]3[C@@H](CCC4=CC(=O)CC[C@@]43C)[C@@H]1CC[C@@H]2O | 0.112 | 1.55
5 | C[C@]1(O)CC[C@H]2[C@@H]3CCC4=CC(=O)CCC4=C3C=C[C@@]21C | 98 | 142
6 | C[C@@H]1CC2=CC(=O)CCC2[C@H]2CC[C@@]3(C)[C@@H](CC[C@@]3(O)/C=C/I)[C@H]12 (some centres not stated) | 9.84 | 12.3

Reference: ChEMBL document CHEMBL1127640, “Synthesis and evaluation of 7 alpha-iodo-5 alpha-dihydrotestosterone as a potential radioligand for androgen receptor” (J Med Chem, 1994)
